Key:
[1] = Solution stability in the kit matrix by radio-HPLC; type: physicochemical; details: kit matrix (TPPTS, tricine, mannitol, succinate buffer); monitored by radio-HPLC for 6 h
[2] = SPECT/CT quantification of tumor uptake, MDA-MB-231 breast tumor model; type: in vivo, athymic nude mice; details: athymic nude, mouse, iv, 37 MBq, total radioactivity
How it was run: (§1)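 Mice bearing U87MG glioma and MDA-MB-231 breast xenografts (4 weeks post-inoculation) got ~37 MBq 99mTc radiotracer (not HPLC-purified) in 0.1 mL saline by tail vein, under ~2.0% isoflurane. Multi-pinhole SPECT (75 projections over 30 min per frame, 2 frames), then CT at 45 kV, 500 μA. Tumors delineated on CT/SPECT; activity taken from a γ-counter-calibrated source standard curve, as %ID/cm3.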

[3] = Biodistribution in athymic nude mice bearing U87MG glioma xenografts; type: in vivo; details: female, athymic nu/nu, mouse, iv, total radioactivity
U87MG glioma xenografts = assay: SPECT/CT quantification of tumor uptake, U87MG glioma model; type: in vivo, athymic nude mice; details: ~37 MBq i.v., SPECT/CT at 60 min p.i.
How it was run: as §1

[4] = tested on: U87MG human glioma xenografts; assay: Biodistribution in athymic nude mice bearing U87MG glioma xenografts; type: in vivo
[5] = 5 min p.i., U87MG glioma-bearing athymic nude mice

Compound | Time remained stable in the kit matrix postlabeling [1] | tissue uptake at 0.5 h ([3]; lungs, 0.1 MBq) | tissue uptake at 1 h ([3]; lungs, 0.1 MBq) | tissue uptake at 2 h ([3]; lungs, 0.1 MBq) | tissue uptake at 0.5 h ([3]; muscle, 0.1 MBq) | tissue uptake at 1 h ([3]; muscle, 0.1 MBq) | tissue uptake at 2 h ([3]; muscle, 0.1 MBq) | tissue uptake at 0.5 h ([3]; spleen, 0.1 MBq) | tissue uptake at 1 h ([3]; spleen, 0.1 MBq) | tissue uptake at 2 h ([3]; spleen, 0.1 MBq) | tissue to tissue ratio at 0.5 h ([3]; tumor and blood, 0.1 MBq) | tissue to tissue ratio at 1 h ([3]; tumor and blood, 0.1 MBq) | tissue to tissue ratio at 2 h ([3]; tumor and blood, 0.1 MBq) | tissue to tissue ratio at 0.5 h ([3]; tumor and liver, 0.1 MBq) | tissue to tissue ratio at 1 h ([3]; tumor and liver, 0.1 MBq) | tissue to tissue ratio at 2 h ([3]; tumor and liver, 0.1 MBq) | tissue to tissue ratio at 0.5 h ([3]; tumor and lung) | tissue to tissue ratio at 1 h ([3]; tumor and lung) | tissue to tissue ratio at 2 h ([3]; tumor and lung) | tissue to tissue ratio at 0.5 h ([3]; tumor and muscle) | also measured
N=C(N)NCCC[C@@H]1NC(=O)[C@H](CCCCNC(=O)CNC(=O)CNC(=O)CNC(=O)CC[C@H](NC(=O)CCOCCOCCOCCOCCNC(=O)c2ccc(NN)nc2)C(=O)NCC(=O)NCC(=O)NCC(=O)NCCCC[C@@H]2NC(=O)[C@@H](Cc3ccccc3)NC(=O)[C@H](CC(=O)O)NC(=O)CNC(=O)[C@H](CCCNC(=N)N)NC2=O)NC(=O)[C@@H](Cc2ccccc2)NC(=O)[C@H](CC(=O)O)NC(=O)CNC1=O [^99mTc-P6G-RGD2, [^99mTc(HYNIC-P6G-RGD2)(tricine)(TPPTS)], metal not drawn] | more than 6 h | 4.38 ± 0.55 %ID/g | 3.83 ± 0.56 %ID/g | 2.81 ± 0.36 %ID/g | 1.75 ± 0.24 %ID/g | 1.68 ± 0.33 %ID/g | 0.83 ± 0.11 %ID/g | 3.08 ± 0.88 %ID/g | 2.68 ± 0.57 %ID/g | 2.31 ± 0.27 %ID/g | 14.1 ± 1.25 | 15.6 ± 2.79 | 41.8 ± 5.13 | 2.95 ± 0.33 | 2.86 ± 0.3 | 3.21 ± 0.53 | 2.07 ± 0.15 | 2.35 ± 0.24 | 2.71 ± 0.12 | 5.04 ± 0.68 | tissue uptake per volume at 1 h [2]: 3.5 %ID/mL; tissue to tissue ratio at 1 h ([3]; tumor and muscle): 5.09 ± 0.51; tissue to tissue ratio at 2 h ([3]; tumor and muscle): 9.42 ± 1.25; tissue uptake at 0.5 h ([3]; tumor, 0.1 MBq): 8.85 ± 0.67 %ID/g; tissue uptake at 1 h ([3]; tumor, 0.1 MBq): 8.17 ± 1.1 %ID/g; tissue uptake at 2 h ([3]; tumor, 0.1 MBq): 7.82 ± 0.76 %ID/g; Tumor uptake on the basis of SPECT quantification (U87MG glioma xenografts): ~8.2 %ID/cm^3
N=C(N)NCCC[C@@H]1NC(=O)[C@H](CCCCNC(=O)[C@H](CC(=O)O)NC(=O)[C@H](CC(=O)O)NC(=O)[C@H](CC(=O)O)NC(=O)CC[C@H](NC(=O)CCOCCOCCOCCOCCNC(=O)c2ccc(NN)nc2)C(=O)N[C@@H](CC(=O)O)C(=O)N[C@@H](CC(=O)O)C(=O)N[C@@H](CC(=O)O)C(=O)NCCCC[C@@H]2NC(=O)[C@@H](Cc3ccccc3)NC(=O)[C@H](CC(=O)O)NC(=O)CNC(=O)[C@H](CCCNC(=N)N)NC2=O)NC(=O)[C@@H](Cc2ccccc2)NC(=O)[C@H](CC(=O)O)NC(=O)CNC1=O [^99mTc-P6D-RGD2, [^99mTc(HYNIC-P6D-RGD2)(tricine)(TPPTS)], metal not drawn] | more than 6 h | 2.05 ± 0.28 %ID/g | 1.85 ± 0.2 %ID/g | 1.11 ± 0.42 %ID/g | 1.79 ± 0.2 %ID/g | 1.59 ± 0.25 %ID/g | 0.79 ± 0.23 %ID/g | 2.6 ± 0.37 %ID/g | 2.58 ± 0.46 %ID/g | 2.4 ± 0.37 %ID/g | 2.5 ± 0.33 | 6.5 ± 0.58 | 6.98 ± 4.06 | 0.65 ± 0.15 | 0.87 ± 0.17 | 0.84 ± 0.18 | 1.19 ± 0.35 | 1.68 ± 0.1 | 2.41 ± 0.73 | 1.97 ± 0.53 | Initial blood radioactivity level, fold higher than ^99mTc-3P-RGD2 [4, 5]: ~3 ×; Initial blood radioactivity level, fold higher than ^99mTc-P6G-RGD2 [4, 5]: ~5 ×; Integrin αvβ3 specificity of tumor uptake (blocking experiment) ([4]; 60 min p.i., with/without coinjection of excess RGD2 (350 μg/mouse or 14 mg/kg)): integrin αvβ3-specific; tissue uptake at 1 h ([3]; blood, 14 mg/kg): 0.23 ± 0.01 %ID/g; tissue uptake at 1 h ([3]; brain, 14 mg/kg): 0.02 ± 0.01 %ID/g; tissue uptake at 1 h ([3]; eyes, 14 mg/kg): 0.23 ± 0.1 %ID/g; tissue uptake at 1 h ([3]; heart, 14 mg/kg): 0.2 ± 0.07 %ID/g; tissue uptake at 1 h ([3]; intestine, 14 mg/kg): 0.22 ± 0.11 %ID/g; tissue uptake at 1 h ([3]; kidneys, 14 mg/kg): 23.9 ± 3.61 %ID/g; tissue uptake at 1 h ([3]; liver, 14 mg/kg): 0.28 ± 0.04 %ID/g; tissue to tissue ratio at 1 h ([3]; tumor and lung, 14 mg/kg): 1.1 ± 0.13; tissue to tissue ratio at 1 h ([3]; tumor and muscle): 2 ± 0.36; tissue to tissue ratio at 2 h ([3]; tumor and muscle): 3.3 ± 1.24; tissue uptake at 0.5 h ([3]; tumor, 0.1 MBq): 2.85 ± 0.55 %ID/g; tissue uptake at 1 h ([3]; tumor, 0.1 MBq): 3.13 ± 0.47 %ID/g; tissue uptake at 2 h ([3]; tumor, 0.1 MBq): 2.45 ± 0.9 %ID/g
